In brackets after ≈: the same amount, converted by molar mass.
Key:
Assay type in all cases: functional
Staphylococcus aureus [1] = experiment: Antibacterial activity against methicillin-sensitive Staphylococcus aureus ATCC 29213 assessed as reduction in bacterial growth incubated for 18 hrs by agar dilution method; details: ATCC 29213, 18 h
Outline: (§1)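 CLSI agar dilution MIC. Stocks at 1920 μg/ml in 0.2% DMSO, twofold diluted and mixed into agar plates to final 0.03–128 µg/mL. Inoculum set to 0.5 turbidity, diluted 10-fold and applied by multipoint inoculator within 30 min, about 10^4 CFU per spot. Plates incubated 35 ± 2°C for 18 h. MIC is the lowest concentration with no visible growth.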

[2] = test system: Staphylococcus epidermidis; experiment: Antibacterial activity against methicillin-resistant Staphylococcus epidermidis 16-5 assessed as reduction in bacterial growth incubated for 18 hrs by agar dilution method; details: 16-5, 18 h; outline: as §1
Staphylococcus aureus [3] = experiment: Antibacterial activity against methicillin-resistant Staphylococcus aureus ATCC 33591 assessed as reduction in bacterial growth incubated for 18 hrs by agar dilution method; details: ATCC 33591, 18 h; outline: as §1
[4] = test system: Staphylococcus epidermidis; experiment: Antibacterial activity against methicillin-sensitive Staphylococcus epidermidis ATCC 12228 assessed as reduction in bacterial growth incubated for 18 hrs by agar dilution method; details: ATCC 12228, 18 h; outline: as §1

For `C=C[C@]1(C)C[C@@H](OC(=O)CS[C@@H]2CC[C@H](C(=O)OCC)C[C@H]2NS(=O)(=O)c2ccc(C(C)=O)cc2)[C@]2(C)[C@H](C)CC[C@]3(CCC(=O)[C@H]32)[C@@H](C)[C@@H]1O`, which MIC (Staphylococcus aureus [1]) is on record?
Its MIC is 0.25 µg/mL (≈ 0.335 µM).

What about the MIC [2] of the same compound?
The MIC was 0.25 µg/mL (≈ 0.335 µM).

What about the MIC (Staphylococcus aureus [3]) of the same compound?
The MIC was 0.25 µg/mL (≈ 0.335 µM).

And the MIC [4]?
The MIC was 0.25 µg/mL (≈ 0.335 µM).

With `C=C[C@]1(C)C[C@@H](OC(=O)CS[C@@H]2CC[C@H](C(=O)OCC)C[C@H]2NS(=O)(=O)c2ccccc2)[C@]2(C)[C@H](C)CC[C@]3(CCC(=O)[C@H]32)[C@@H](C)[C@@H]1O` as the compound, how does the MIC (Staphylococcus aureus [1]) read?
The MIC was 1 µg/mL (≈ 1.42 µM).

And the MIC [2]?
Its MIC is 1 µg/mL (≈ 1.42 µM).

And the MIC (Staphylococcus aureus [3])?
Its MIC is 0.5 µg/mL (≈ 0.71 µM).

And the MIC [4]?
Its MIC is 0.5 µg/mL (≈ 0.71 µM).

Which MIC (Staphylococcus aureus [1]) does the source give for `C=C[C@]1(C)C[C@@H](OC(=O)CS[C@@H]2CC[C@@H](N)C[C@H]2O)[C@]2(C)[C@H](C)CC[C@]3(CCC(=O)[C@H]32)[C@@H](C)[C@@H]1O` [LEFAMULIN] here?
The MIC was 0.25 µg/mL (≈ 0.492 µM).

And the MIC [2]?
Its MIC is 0.25 µg/mL (≈ 0.492 µM).

What about the MIC (Staphylococcus aureus [3]) of the same compound?
Its MIC is 0.5 µg/mL (≈ 0.985 µM).

And the MIC [4]?
The MIC was no more than 0.03 µg/mL.

Which results are given for `C=C[C@]1(C)C[C@@H](OC(=O)CS[C@@H]2CC[C@H](C(=O)OCC)C[C@H]2NS(=O)(=O)c2ccc(Cl)cc2)[C@]2(C)[C@H](C)CC[C@]3(CCC(=O)[C@H]32)[C@@H](C)[C@@H]1O`?
MIC (Staphylococcus aureus [1]): 1 µg/mL (≈ 1.35 µM); MIC [2]: 0.5 µg/mL (≈ 0.677 µM); MIC (Staphylococcus aureus [3]): 0.5 µg/mL (≈ 0.677 µM); MIC [4]: 0.5 µg/mL (≈ 0.677 µM)

Which results are given for `C=C[C@]1(C)C[C@@H](OC(=O)CS[C@@H]2CC[C@H](C(=O)OCC)C[C@H]2NS(=O)(=O)c2ccc(C#N)cc2)[C@]2(C)[C@H](C)CC[C@]3(CCC(=O)[C@H]32)[C@@H](C)[C@@H]1O`?
MIC (Staphylococcus aureus [1]): 1 µg/mL (≈ 1.37 µM); MIC [2]: 0.5 µg/mL (≈ 0.686 µM); MIC (Staphylococcus aureus [3]): 1 µg/mL (≈ 1.37 µM); MIC [4]: 0.25 µg/mL (≈ 0.343 µM)

`C=C[C@]1(C)C[C@@H](OC(=O)CS[C@@H]2CC[C@H](C(=O)OCC)C[C@H]2NS(=O)(=O)c2ccc(F)cc2)[C@]2(C)[C@H](C)CC[C@]3(CCC(=O)[C@H]32)[C@@H](C)[C@@H]1O` was tested. Which MIC (Staphylococcus aureus [1]) did it give?
The MIC was 1 µg/mL (≈ 1.39 µM).

What about the MIC [2] of the same compound?
Its MIC is 1 µg/mL (≈ 1.39 µM).

What about the MIC (Staphylococcus aureus [3]) of the same compound?
Its MIC is 1 µg/mL (≈ 1.39 µM).

And the MIC [4]?
Its MIC is 0.5 µg/mL (≈ 0.693 µM).

Which results are given for `C=C[C@]1(C)C[C@@H](OC(=O)CS[C@@H]2CC[C@H](C(=O)OCC)C[C@H]2NS(=O)(=O)c2ccc(Br)cc2)[C@]2(C)[C@H](C)CC[C@]3(CCC(=O)[C@H]32)[C@@H](C)[C@@H]1O`?
MIC (Staphylococcus aureus [1]): 1 µg/mL (≈ 1.28 µM); MIC [2]: 1 µg/mL (≈ 1.28 µM); MIC (Staphylococcus aureus [3]): 1 µg/mL (≈ 1.28 µM); MIC [4]: 1 µg/mL (≈ 1.28 µM)

Which MIC (Staphylococcus aureus [1]) does the source give for `C=C[C@]1(C)C[C@@H](OC(=O)CS[C@@H]2CC[C@H](C(=O)O)C[C@H]2N)[C@]2(C)[C@H](C)CC[C@]3(CCC(=O)[C@H]32)[C@@H](C)[C@@H]1O` here?
The MIC was 32 µg/mL (≈ 59.7 µM).

And the MIC [2]?
Its MIC is 4 µg/mL (≈ 7.47 µM).

What about the MIC (Staphylococcus aureus [3]) of the same compound?
The MIC was 32 µg/mL (≈ 59.7 µM).

What about the MIC [4] of the same compound?
The MIC was 2 µg/mL (≈ 3.73 µM).

For `C=C[C@]1(C)C[C@@H](OC(=O)CS[C@@H]2CC[C@H](C(=O)OCC)C[C@H]2NS(=O)(=O)c2ccc([N+](=O)[O-])cc2)[C@]2(C)[C@H](C)CC[C@]3(CCC(=O)[C@H]32)[C@@H](C)[C@@H]1O`, which MIC (Staphylococcus aureus [1]) is on record?
The MIC was 1 µg/mL (≈ 1.34 µM).

What about the MIC [2] of the same compound?
Its MIC is 0.5 µg/mL (≈ 0.668 µM).

What about the MIC (Staphylococcus aureus [3]) of the same compound?
The MIC was 1 µg/mL (≈ 1.34 µM).

And the MIC [4]?
Its MIC is 0.5 µg/mL (≈ 0.668 µM).

What does the source list for `C=C[C@]1(C)C[C@@H](OC(=O)CS[C@@H]2CC[C@H](C(=O)OCC)C[C@H]2NS(=O)(=O)c2ccc(NC(C)=O)cc2)[C@]2(C)[C@H](C)CC[C@]3(CCC(=O)[C@H]32)[C@@H](C)[C@@H]1O`?
MIC (Staphylococcus aureus [1]): 0.5 µg/mL (≈ 0.657 µM); MIC [2]: 0.5 µg/mL (≈ 0.657 µM); MIC (Staphylococcus aureus [3]): 0.5 µg/mL (≈ 0.657 µM); MIC [4]: 0.5 µg/mL (≈ 0.657 µM)

Which results are given for `C=C[C@]1(C)C[C@@H](OC(=O)CS[C@@H]2CC[C@H](C(=O)OCC)C[C@H]2N)[C@]2(C)[C@H](C)CC[C@]3(CCC(=O)[C@H]32)[C@@H](C)[C@@H]1O`?
MIC (Staphylococcus aureus [1]): 1 µg/mL (≈ 1.77 µM); MIC [2]: 0.25 µg/mL (≈ 0.443 µM); MIC (Staphylococcus aureus [3]): 1 µg/mL (≈ 1.77 µM); MIC [4]: 0.25 µg/mL (≈ 0.443 µM)

Which results are given for `C=C[C@]1(C)C[C@@H](OC(=O)CS[C@@H]2CC[C@H](C(=O)OCC)C[C@H]2NS(=O)(=O)c2ccc(C)cc2)[C@]2(C)[C@H](C)CC[C@]3(CCC(=O)[C@H]32)[C@@H](C)[C@@H]1O`?
MIC (Staphylococcus aureus [1]): 1 µg/mL (≈ 1.39 µM); MIC [2]: 0.5 µg/mL (≈ 0.696 µM); MIC (Staphylococcus aureus [3]): 1 µg/mL (≈ 1.39 µM); MIC [4]: 0.25 µg/mL (≈ 0.348 µM)

`C=C[C@]1(C)C[C@@H](OC(=O)CS[C@@H]2CC[C@H](C(=O)OCC)C[C@H]2NS(=O)(=O)c2ccc(OC)cc2)[C@]2(C)[C@H](C)CC[C@]3(CCC(=O)[C@H]32)[C@@H](C)[C@@H]1O` was tested. Which MIC (Staphylococcus aureus [1]) did it give?
Its MIC is 0.5 µg/mL (≈ 0.681 µM).

And the MIC [2]?
Its MIC is 0.5 µg/mL (≈ 0.681 µM).

And the MIC (Staphylococcus aureus [3])?
Its MIC is 0.25 µg/mL (≈ 0.341 µM).

And the MIC [4]?
Its MIC is 0.25 µg/mL (≈ 0.341 µM).

From ChEMBL document CHEMBL4627272, “Design, synthesis, and biological activity evaluation of a series of pleuromutilin derivatives with novel C14 side chains” (2020)
